Each block holds one compound with its values, some of them ahead of it.
Experiments:
[1] = Drug level in wild type mouse urine treated with 50 mg/kg, po atazanavir by LC-MS/MS analysis; type: ADME, organism-based; set-up: dose 50 mg/kg, dosed compound name Azazanavir, route oral; conditions: in vivo
Summary of the method: (§1)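 Wild-type mice (n = 4) got a single oral 50 mg/kg dose and were housed individually in metabolic cages for 18 h, with urine and feces collected. Urine was diluted 1:4 in 50% acetonitrile and centrifuged. Feces were homogenized in water (1 mg/10 μl), mixed 1:1 with acetonitrile and centrifuged twice. Supernatants were analyzed by UPLC-TOFMS, with accurate mass (<10 ppm error) and MS/MS for identification.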

[2] = Drug level in wild type mouse feces treated with 50 mg/kg, po atazanavir by LC-MS/MS analysis; type: ADME, organism-based; set-up: dose 50 mg/kg, dosed compound name Azazanavir, route oral; conditions: in vivo; summary of the method: as §1
Liver microsome [3] = assay: Drug metabolism in human liver microsomes treated with 50 uM atazanavir by LC-MS/MS analysis; type: ADME
Summary of the method: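 Human liver microsomes (0.5 g protein/l) were incubated in PBS pH 7.4 with 50 μM substrate, in duplicate. After 5 min preincubation at 37°C, 1.0 mM NADPH (final) was added and the reaction ran 30 min with shaking; incubations without NADPH served as controls. Reactions were quenched with equal-volume acetonitrile, centrifuged and analyzed by UPLC-TOFMS.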

Cytochrome P450 2D6 = Cytochrome P450 2D6 (Homo sapiens, UniProt P10635); assay: Drug level assessed as human CYP2D6-mediated compound formation treated with atazanavir at 50 uM by UPLC-TOFMS system; type: ADME; conditions: recombinant enzyme
Summary of the method: (§2)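 Each cDNA-expressed human P450 (CYP1A2, 2A6, 2B6, 2C8, 2C9, 2C19, 2D6, 2E1, 3A4; 2 pmol), plus a control, was incubated in PBS pH 7.4 with 50 μM substrate. After 5 min preincubation at 37°C, 1.0 mM NADPH (final) was added and the reaction ran 30 min with shaking. Ketoconazole (10 μM) was co-incubated as a CYP3A inhibitor, and NADPH-free incubations served as controls. Reactions were quenched with acetonitrile, centrifuged and analyzed by UPLC-TOFMS.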

Cytochrome P450 3A4 [4] = biological target: T1, Cytochrome P450 3A4 (Homo sapiens, UniProt P08684); assay: Drug metabolism assessed as human CYP3A4-mediated formation at 50 uM by UPLC-TOFMS system; type: ADME; conditions: recombinant enzyme; summary of the method: as §2
Liver microsome [5] = assay: Drug metabolism in human liver microsomes assessed as ((S)-1-{(1S,2S)-1-Benzyl-2-hydroxy-3-[N'-((S)-2-methoxycarbonylamino-3,3-dimethyl-butyryl)-N-(4-pyridin-2-yl-benzyl)-hydrazino]-propylcarbamoyl}-3-hydroxy-2,2-dimethyl-propyl)-carbamic acid methyl ester formation at 50 uM by LC-MS/MS analysis; conditions: in vitro
Cytochrome P450 3A4 [6] = biological target: T1, Cytochrome P450 3A4; assay: Drug level assessed as human CYP3A4-mediated (S)-methyl 3,3-dimethyl-1-oxo-1-(2-(4-(pyridin-2-yl)benzyl)hydrazinyl)butan-2-ylcarbamate formation treated with 50 uM atazanavir by UPLC-TOFMS system; type: ADME; conditions: recombinant enzyme; summary of the method: as §2
[7] = Drug excretion in wildtype mouse feces assessed as ((S)-1-{(1S,2S)-1-Benzyl-2-hydroxy-3-[N'-((S)-2-methoxycarbonylamino-3,3-dimethyl-butyryl)-N-(4-pyridin-2-yl-benzyl)-hydrazino]-propylcarbamoyl}-3-hydroxy-2,2-dimethyl-propyl)-carbamic acid methyl ester formation at 50 mg/kg, po by LC-MS/MS analysis; type: ADME, organism-based; set-up: dose 50 mg/kg, dosed compound name Azazanavir, route oral; conditions: in vivo; summary of the method: as §1
[8] = (§3) Drug excretion in wildtype mouse feces assessed as ((S)-1-{(1S,2S)-1-Benzyl-2-hydroxy-3-[N'-((S)-2-methoxycarbonylamino-3,3-dimethyl-butyryl)-N-(4-pyridin-2-yl-benzyl)-hydrazino]-propylcarbamoyl}-3-hydroxy-2-hydroxymethyl-2-methyl-propyl)-carbamic acid methyl ester formation at 50 mg/kg, po by LC-MS/MS analysis; type: ADME, organism-based; set-up: dose 50 mg/kg, dosed compound name Azazanavir, route oral; conditions: in vivo; summary of the method: as §1
[9] = Drug excretion in wildtype mouse urine assessed as {(S)-3-Hydroxy-1-[N'-[(2S,3S)-2-hydroxy-3-((S)-4-hydroxy-2-methoxycarbonylamino-3,3-dimethyl-butyrylamino)-4-phenyl-butyl]-N'-(4-pyridin-2-yl-benzyl)-hydrazinocarbonyl]-2,2-dimethyl-propyl}-carbamic acid methyl ester formation at 50 mg/kg, po by LC-MS/MS analysis; type: ADME, organism-based; set-up: dose 50 mg/kg, dosed compound name Azazanavir, route oral; conditions: in vivo; summary of the method: as §1
[10] = Drug excretion in wild type mouse feces assessed as methyl (S)-1-((2S,3S)-4-(2-((S)-2-amino-3,3-dimethylbutanoyl)-1-(4-(pyridin-2-yl)benzyl)hydrazinyl)-3-hydroxy-1-phenylbutan-2-ylamino)-3,3-dimethyl-1-oxobutan-2-ylcarbamate formation at 50 mg/kg, po by LC-MS/MS analysis; type: ADME, organism-based; set-up: dose 50 mg/kg, dosed compound name Azazanavir, route oral; conditions: in vivo; summary of the method: as §1
Liver microsome [11] = assay: Drug metabolism in human liver microsomes assessed as methyl (S)-1-(2-((2S,3S)-3-((S)-2-amino-3,3-dimethylbutanamido)-2-hydroxy-4-phenylbutyl)-2-(4-(pyridin-2-yl)benzyl)hydrazinyl)-3,3-dimethyl-1-oxobutan-2-ylcarbamate formation at 50 uM by LC-MS/MS analysis; conditions: in vitro
[12] = Drug excretion in wildtype mouse urine assessed as ((S)-1-{(1S,2S)-1-Benzyl-2-hydroxy-3-[N'-((S)-2-methoxycarbonylamino-3,3-dimethyl-butyryl)-hydrazino propylcarbamoyl}-2,2-dimethyl-propyl)-carbamic acid methyl ester formation at 50 mg/kg, po by LC-MS/MS analysis; type: ADME, organism-based; set-up: dose 50 mg/kg, dosed compound name Azazanavir, route oral; conditions: in vivo; summary of the method: as §1
[13] = as §3, with “urine” for “feces”; type: ADME, organism-based; set-up: dose 50 mg/kg, dosed compound name Azazanavir, route oral; conditions: in vivo; summary of the method: as §1
[14] = Drug excretion in wild type mouse urine assessed as methyl (S)-1-((2S,3S)-4-(2-((S)-2-amino-3,3-dimethylbutanoyl)-1-(4-(pyridin-2-yl)benzyl)hydrazinyl)-3-hydroxy-1-phenylbutan-2-ylamino)-3,3-dimethyl-1-oxobutan-2-ylcarbamate formation at 50 mg/kg, po by LC-MS/MS analysis; type: ADME, organism-based; set-up: dose 50 mg/kg, dosed compound name Azazanavir, route oral; conditions: in vivo; summary of the method: as §1
Liver microsome [15] = assay: Drug metabolism in human liver microsomes assessed as ((S)-1-{(1S,2S)-1-Benzyl-2-hydroxy-3-[N'-((S)-2-methoxycarbonylamino-3,3-dimethyl-butyryl)-hydrazino]-propylcarbamoyl}-2,2-dimethyl-propyl)-carbamic acid methyl ester formation at 50 uM by LC-MS/MS analysis; conditions: in vitro
[16] = Drug excretion in wildtype mouse urine assessed as ((S)-1-{(1S,2S)-1-Benzyl-2-hydroxy-3-[N'-((S)-2-methoxycarbonylamino-3,3-dimethyl-butyryl)-N-(4-pyridin-2-yl-benzyl)-hydrazino]-propylcarbamoyl}-3-hydroxy-2,2-dimethyl-propyl)-carbamic acid methyl ester formation at 50 mg/kg, po by LC-MS/MS analysis; type: ADME, organism-based; set-up: dose 50 mg/kg, dosed compound name Azazanavir, route oral; conditions: in vivo; summary of the method: as §1
[17] = Drug excretion in wild type mouse assessed as (S)-methyl 3,3-dimethyl-1-oxo-1-(2-(4-(pyridin-2-yl)benzyl)hydrazinyl)butan-2-ylcarbamate formation at 50 mg/kg, po by LC-MS/MS analysis; type: ADME, organism-based; set-up: dose 50 mg/kg, dosed compound name Azazanavir, route oral; conditions: in vivo; summary of the method: as §1
[18] = Drug excretion in wildtype mouse feces assessed as {(S)-3-Hydroxy-1-[N'-[(2S,3S)-2-hydroxy-3-((S)-4-hydroxy-2-methoxycarbonylamino-3,3-dimethyl-butyrylamino)-4-phenyl-butyl]-N'-(4-pyridin-2-yl-benzyl)-hydrazinocarbonyl]-2,2-dimethyl-propyl}-carbamic acid methyl ester formation at 50 mg/kg, po by LC-MS/MS analysis; type: ADME, organism-based; set-up: dose 50 mg/kg, dosed compound name Azazanavir, route oral; conditions: in vivo; summary of the method: as §1
Liver microsome [19] = assay: Drug metabolism in human liver microsomes assessed as ((S)-1-{(1S,2S)-1-Benzyl-2-hydroxy-3-[N'-((S)-2-methoxycarbonylamino-3,3-dimethyl-butyryl)-N-(4-pyridin-2-yl-benzyl)-hydrazino]-propylcarbamoyl}-3-hydroxy-2-hydroxymethyl-2-methyl-propyl)-carbamic acid methyl ester formation at 50 uM by LC-MS/MS analysis; conditions: in vitro
Liver microsome [20] = assay: Drug metabolism in human liver microsomes assessed as (S)-methyl 3,3-dimethyl-1-oxo-1-(2-(4-(pyridin-2-yl)benzyl)hydrazinyl)butan-2-ylcarbamate formation at 50 uM by LC-MS/MS analysis; conditions: in vitro
[21] = Drug excretion in wild type mouse urine assessed as (S)-methyl 3,3-dimethyl-1-oxo-1-(2-(4-(pyridin-2-yl)benzyl)hydrazinyl)butan-2-ylcarbamate formation at 50 mg/kg, po by LC-MS/MS analysis; type: ADME, organism-based; set-up: dose 50 mg/kg, dosed compound name Azazanavir, route oral; conditions: in vivo; summary of the method: as §1
[22] = Drug excretion in wild type mouse urine assessed as methyl (S)-1-(2-((2S,3S)-3-((S)-2-amino-3,3-dimethylbutanamido)-2-hydroxy-4-phenylbutyl)-2-(4-(pyridin-2-yl)benzyl)hydrazinyl)-3,3-dimethyl-1-oxobutan-2-ylcarbamate formation at 50 mg/kg, po by LC-MS/MS analysis; type: ADME, organism-based; set-up: dose 50 mg/kg, dosed compound name Azazanavir, route oral; conditions: in vivo; summary of the method: as §1
[23] = Drug excretion in wildtype mouse feces assessed as ((S)-1-{(1S,2S)-1-Benzyl-2-hydroxy-3-[N'-((S)-2-methoxycarbonylamino-3,3-dimethyl-butyryl)-hydrazino propylcarbamoyl}-2,2-dimethyl-propyl)-carbamic acid methyl ester formation at 50 mg/kg, po by LC-MS/MS analysis; type: ADME, organism-based; set-up: dose 50 mg/kg, dosed compound name Azazanavir, route oral; conditions: in vivo; summary of the method: as §1
Liver microsome [24] = assay: Drug metabolism in human liver microsomes assessed as methyl (S)-1-((2S,3S)-4-(2-((S)-2-amino-3,3-dimethylbutanoyl)-1-(4-(pyridin-2-yl)benzyl)hydrazinyl)-3-hydroxy-1-phenylbutan-2-ylamino)-3,3-dimethyl-1-oxobutan-2-ylcarbamate formation by LC-MS/MS analysis
[25] = Drug excretion in wild type mouse feces assessed as methyl (S)-1-(2-((2S,3S)-3-((S)-2-amino-3,3-dimethylbutanamido)-2-hydroxy-4-phenylbutyl)-2-(4-(pyridin-2-yl)benzyl)hydrazinyl)-3,3-dimethyl-1-oxobutan-2-ylcarbamate formation at 50 mg/kg, po by LC-MS/MS analysis; type: ADME, organism-based; set-up: dose 50 mg/kg, dosed compound name Azazanavir, route oral; conditions: in vivo; summary of the method: as §1

T1 sequence (P08684 whole entry): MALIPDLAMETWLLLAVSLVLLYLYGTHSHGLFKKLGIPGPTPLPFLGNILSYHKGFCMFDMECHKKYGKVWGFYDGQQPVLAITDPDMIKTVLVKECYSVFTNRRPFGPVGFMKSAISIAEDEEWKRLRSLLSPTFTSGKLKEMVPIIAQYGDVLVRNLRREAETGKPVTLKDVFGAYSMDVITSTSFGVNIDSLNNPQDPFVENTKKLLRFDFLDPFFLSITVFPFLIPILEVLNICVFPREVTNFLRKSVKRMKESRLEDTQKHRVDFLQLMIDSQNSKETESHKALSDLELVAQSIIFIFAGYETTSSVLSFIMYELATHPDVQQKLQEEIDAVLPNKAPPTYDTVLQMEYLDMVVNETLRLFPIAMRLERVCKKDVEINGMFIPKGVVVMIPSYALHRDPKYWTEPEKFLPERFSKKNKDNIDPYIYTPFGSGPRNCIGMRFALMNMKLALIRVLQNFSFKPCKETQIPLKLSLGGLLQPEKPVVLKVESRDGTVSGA
Sequence of Cytochrome P450 2D6 (P10635 whole entry): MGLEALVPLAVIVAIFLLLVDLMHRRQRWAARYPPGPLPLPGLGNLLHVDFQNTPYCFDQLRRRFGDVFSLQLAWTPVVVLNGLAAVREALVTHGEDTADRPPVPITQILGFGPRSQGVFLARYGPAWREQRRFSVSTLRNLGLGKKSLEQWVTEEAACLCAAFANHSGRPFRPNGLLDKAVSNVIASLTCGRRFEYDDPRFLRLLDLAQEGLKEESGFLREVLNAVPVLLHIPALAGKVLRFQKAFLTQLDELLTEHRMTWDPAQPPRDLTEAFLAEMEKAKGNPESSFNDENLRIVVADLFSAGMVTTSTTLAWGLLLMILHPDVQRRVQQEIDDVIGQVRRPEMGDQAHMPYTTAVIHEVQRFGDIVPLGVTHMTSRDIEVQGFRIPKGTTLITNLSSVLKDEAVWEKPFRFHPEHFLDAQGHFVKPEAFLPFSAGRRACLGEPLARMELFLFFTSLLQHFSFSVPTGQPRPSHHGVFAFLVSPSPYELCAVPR

Compound: COC(=O)N[C@H](C(=O)N[C@@H](Cc1ccccc1)[C@@H](O)CN(Cc1ccc(-c2ccccn2)cc1)NC(=O)[C@@H](NC(=O)OC)C(C)(C)CO)C(C)(C)CO
Compound recovery [1]: metabolite_detected
Compound recovery [2]: metabolite_detected

Compound: COC(=O)N[C@H](C(=O)NNC[C@H](O)[C@H](Cc1ccccc1)NC(=O)[C@@H](NC(=O)OC)C(C)(C)C)C(C)(C)C
Compound recovery (Liver microsome [3]): metabolite_detected
Compound recovery [1]: metabolite_detected
Compound recovery (Cytochrome P450 2D6): metabolite_detected
Compound recovery (Cytochrome P450 3A4 [4]): metabolite_detected
Compound recovery [2]: metabolite_detected

Compound: COC(=O)N[C@H](C(=O)N[C@@H](Cc1ccccc1)[C@@H](O)CNN)C(C)(C)C
Compound recovery (Liver microsome [3]): metabolite_detected
Compound recovery [1]: metabolite_detected
Compound recovery [2]: metabolite_detected

Compound: COC(=O)N[C@H](C(=O)N[C@@H](Cc1ccccc1)[C@@H](O)CN(Cc1ccc(-c2ccccn2)cc1)NC(=O)[C@@H](N)C(C)(C)C)C(C)(C)C
Compound recovery (Liver microsome [3]): metabolite_detected
Compound recovery [1]: metabolite_detected
Compound recovery [2]: metabolite_detected

Compound: COC(=O)N[C@H](C(=O)N[C@@H](Cc1ccccc1)[C@@H](O)CN(Cc1ccc(-c2ccccn2)cc1)NC(=O)[C@@H](NC(=O)OC)C(C)(C)C)C(C)(C)C [ATAZANAVIR]
Compound recovery (Liver microsome [5]): metabolite_detected
Compound recovery (Cytochrome P450 3A4 [6]): metabolite_detected
Compound recovery [7]: metabolite_detected
Compound recovery [8]: metabolite_detected
Compound recovery [9]: metabolite_detected
Compound recovery [10]: metabolite_detected
Compound recovery (Liver microsome [11]): metabolite_detected
Compound recovery [12]: metabolite_detected
Compound recovery [13]: metabolite_detected
Compound recovery [14]: metabolite_detected
Compound recovery (Liver microsome [15]): metabolite_detected
Compound recovery [16]: metabolite_detected
Compound recovery [17]: metabolite_detected
Compound recovery [18]: metabolite_detected
Compound recovery (Liver microsome [19]): metabolite_detected
Compound recovery (Liver microsome [20]): metabolite_detected
Compound recovery [21]: metabolite_detected
Compound recovery [22]: metabolite_detected
Compound recovery [23]: metabolite_detected
Compound recovery (Liver microsome [24]): metabolite_detected
Compound recovery [25]: metabolite_detected

Continued, values first:

Compound recovery (Liver microsome [3]): metabolite_detected
Compound recovery [1]: metabolite_detected
Compound recovery [2]: metabolite_detected
Compound: COC(=O)N[C@H](C(=O)NNCc1ccc(-c2ccccn2)cc1)C(C)(C)C

Compound recovery (Liver microsome [3]): metabolite_detected
Compound recovery [1]: metabolite_detected
Compound recovery [2]: metabolite_detected
Compound: COC(=O)N[C@H](C(=O)NN(Cc1ccc(-c2ccccn2)cc1)C[C@H](O)[C@H](Cc1ccccc1)NC(=O)[C@@H](NC(=O)OC)C(C)(C)CO)C(C)(C)C

Compound recovery (Liver microsome [3]): metabolite_detected
Compound recovery [1]: metabolite_detected
Compound recovery [2]: metabolite_detected
Compound: COC(=O)N[C@H](C(=O)NN(Cc1ccc(-c2ccccn2)cc1)C[C@H](O)[C@H](Cc1ccccc1)NC(=O)[C@@H](N)C(C)(C)C)C(C)(C)C

Compound recovery (Liver microsome [3]): metabolite_detected
Compound recovery [1]: metabolite_detected
Compound recovery [2]: metabolite_detected
Compound: COC(=O)N[C@H](C(=O)NN(Cc1ccc(-c2ccccn2)cc1)C[C@H](O)[C@H](Cc1ccccc1)NC(=O)[C@@H](NC(=O)OC)C(C)(CO)CO)C(C)(C)C

Compound recovery [2]: metabolite_detected
Compound: COC(=O)N[C@H](C(=O)N[C@@H](Cc1ccccc1)[C@@H](O)C=O)C(C)(C)C

Source: ChEMBL document CHEMBL3525995, “CYP3A-mediated generation of aldehyde and hydrazine in atazanavir metabolism” (Drug Metab Dispos, 2011)
